Screening results from PubChem BioAssay.
G6PDH CS: counter-screen for G6PDH assay hits: L. mesenteroides G6PDH inhibition. Purified L. mesenteroides G6PDH, diaphorase/resazurin coupled fluorescence, 45 min. inhibition, % at 5 µM. 200,000 compounds, 0.12% hits. AID 1020; in the data active means inhibition above about 50%
Diaph inh CS: diaphorase inhibition or chemical oxidation counter-screen; diaphorase resazurin-to-resorufin fluorescence, NADH, 16 min; bacterial (C. kluyveri) enzyme, not human; 190,000 compounds, 0.69% hits; inhibition, % at 20 µM; AID 1217;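 active means primary screen inhibition at 20 µM above a set limit, cut at about 50% in these data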
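material = Clostridium kluyveri diaphorase enzyme | amount = 0.14 U/mL diaphorase, enzyme working solution | schedule = incubation 16 min, room temperature | detection = fluorescence of resorufin formed from resazurin, Ex 544/Em 590 nm | benchmarks = positive control minus NADH, DMSO neutral control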
PfGluPho inh: PfG6PD (Plasmodium falciparum) enzyme inhibition | PfGluPho enzyme, NADPH resazurin-diaphorase fluorescence | inhibition, % at 20 µM | 350,000 compounds, 0.78% hits;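 active means inhibition reaching at least a set limit at 20 µM in the primary screen, cut at about 59% in these data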
HKDC1 inhibitor: blocks human hexokinase HKDC1 activity. Q2TB90. recombinant HKDC1, G6PDH/diaphorase resazurin coupled fluorescence. inhibition, % at 20 µM. 340,000 compounds, 0.16% hits;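 active means inhibition above about 35% when tested at 20 µM, limit read from the data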
Target sequence (Q2TB90 whole entry, looked up): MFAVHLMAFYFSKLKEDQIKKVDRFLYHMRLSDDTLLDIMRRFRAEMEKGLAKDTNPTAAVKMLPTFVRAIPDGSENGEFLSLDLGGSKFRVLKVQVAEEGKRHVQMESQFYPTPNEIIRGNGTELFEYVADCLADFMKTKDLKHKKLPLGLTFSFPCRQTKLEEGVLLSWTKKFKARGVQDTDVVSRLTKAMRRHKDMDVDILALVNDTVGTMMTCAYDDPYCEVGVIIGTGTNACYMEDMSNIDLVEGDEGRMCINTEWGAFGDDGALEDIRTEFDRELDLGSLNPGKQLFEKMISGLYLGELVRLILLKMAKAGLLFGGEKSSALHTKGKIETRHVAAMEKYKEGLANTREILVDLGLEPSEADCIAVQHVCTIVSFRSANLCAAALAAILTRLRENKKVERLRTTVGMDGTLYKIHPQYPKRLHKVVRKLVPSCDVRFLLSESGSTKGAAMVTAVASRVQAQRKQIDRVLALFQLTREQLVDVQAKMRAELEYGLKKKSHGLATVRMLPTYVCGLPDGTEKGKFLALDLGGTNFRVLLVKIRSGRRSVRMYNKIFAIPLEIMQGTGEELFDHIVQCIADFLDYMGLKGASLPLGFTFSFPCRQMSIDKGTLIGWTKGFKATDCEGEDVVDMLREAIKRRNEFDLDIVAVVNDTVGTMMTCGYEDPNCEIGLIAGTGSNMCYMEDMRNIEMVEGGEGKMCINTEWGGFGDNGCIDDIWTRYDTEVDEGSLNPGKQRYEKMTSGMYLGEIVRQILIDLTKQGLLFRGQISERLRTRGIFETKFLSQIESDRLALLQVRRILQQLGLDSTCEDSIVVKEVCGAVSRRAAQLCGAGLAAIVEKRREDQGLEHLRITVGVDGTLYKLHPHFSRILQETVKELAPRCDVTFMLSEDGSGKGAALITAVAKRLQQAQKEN
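Test system: Recombinant HKDC1 (HK5) hexokinase enzyme, produced in-house | Input: HKDC1 at 5 µg/mL | Buffer or medium: Tris pH 8.0 buffer with MgCl2, Tween-20, BSA, BME | Schedule: 90 min reaction incubation at room temperature, dark | Technique: Resazurin-to-resorufin fluorescence via G6PDH and diaphorase coupling, 525/613 nm | Controls: DMSO wells with and without enzyme mix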
Diaphorase act: activates diaphorase or chemically reduces, flagging diaphorase assay artifacts; Diaphorase/resazurin coupled assay, resorufin fluorescence, 16 min; active compounds read high; 1 = vehicle wells, 0 = NADH-free wells; activation factor at 20 µM; 190,000 compounds, 0.005% hits;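 active means diaphorase activity raised at least twofold by the compound at 20 µM; inactive means activation factor below 2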
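Measured by – red resorufin fluorescence at 544/590 nm excitation/emission · Test system – Clostridium kluyveri diaphorase, purified enzyme · Incubation – reaction time 16 min, room temperature · Buffer or medium – 50 mM HEPES pH 7.4 with 4.542 mM MgCl2, 0.005% Tween 20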
PfG6PD confirm: PfG6PD inhibition, single-dose confirmed | inhibition, % at 20 µM | 2,400 compounds, 34% hits | recombinant PfGluPho, NADPH-diaphorase-resazurin fluorescence | shares compounds with PfGluPho inh | AID 504753;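 active means inhibition of at least 50% at 20 µM in any single replicate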
Diaph ctr 10uM: diaphorase inhibition or oxidation at 10 uM NADPH; shares compounds with PfGluPho inh; 820 compounds, 39% hits; AID 504862; diaphorase-coupled resazurin reduction, fluorescence, NADPH 10 uM; inhibition, % at 20 µM;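 active means average inhibition reaching 50% or more with the compound at 20 µM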;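 further: resorufin red fluorescence formed as diaphorase reduces resazurin using NADPH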
Diaph ctr 30uM: inhibits diaphorase or oxidizes, flagging false PfG6PD hits; Diaphorase/resazurin coupled assay, resorufin fluorescence, 30 uM NADPH; inhibition, % at 20 µM; shares compounds with PfGluPho inh; 820 compounds, 29% hits;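 active means inhibition averaging 50% or more, tested at 20 µM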
Each line names hits and unclear results; the compound was inactive in the other large screens (follow-up assays come after a bar, where shown). Rows were chosen to be rich in hits. Some 1.2% of all compounds tested hit in one or more screens of this group.

NC(Cc1ccc(O)cc1)C(=O)NN=Cc1ccc(N(CCCl)CCCl)cc1 (stereo unspecified)	none (no result: G6PDH CS, Diaph inh CS, Diaphorase act)
O=C1C=C(N2CC2)c2ccccc2C1=O	PfGluPho inh 100 (no result: G6PDH CS, Diaph inh CS, HKDC1 inhibitor, Diaphorase act) | PfG6PD confirm 72 | Diaph ctr 10uM 54 | Diaph ctr 30uM 63
C=C(C)CC1(CC)C(=O)NC(=S)NC1=O	none (no result: G6PDH CS, Diaph inh CS, Diaphorase act)
CNS(=O)(=O)c1ccc(-c2ccc(C=C3C(=O)NC(=O)NC3=O)o2)cc1	PfGluPho inh 81 (no result: G6PDH CS, Diaph inh CS, Diaphorase act) | PfG6PD confirm 55 | Diaph ctr 10uM inactive | Diaph ctr 30uM inactive
O=C1NC(=S)NC(=O)C1=Cc1ccc(Br)s1	PfGluPho inh 65 (no result: G6PDH CS, Diaph inh CS, Diaphorase act) | PfG6PD confirm 84 | Diaph ctr 10uM inactive | Diaph ctr 30uM inactive
NS(=O)(=O)c1ccc(-c2ccc(C=C3C(=O)NC(=O)NC3=O)o2)cc1	PfGluPho inh 78 (no result: G6PDH CS, Diaph inh CS, Diaphorase act) | PfG6PD confirm 80 | Diaph ctr 10uM inactive | Diaph ctr 30uM inactive
C[C@]12C[C@H](O)[C@@H](O)CC1=CCC1C2CC[C@@]2(C)C1CC[C@@H]2O (stereo partly specified)	none (no result: G6PDH CS, Diaph inh CS, Diaphorase act)
c1ccc2[nH]c(CCN3CCCCC3)nc2c1	none (no result: G6PDH CS, Diaph inh CS, HKDC1 inhibitor, Diaphorase act)
O=C1NC(=S)NC(=O)C1=Cc1c(Cl)cccc1Cl	none (no result: G6PDH CS, Diaph inh CS, Diaphorase act)
CNC(=O)Oc1ccc(-c2cn3cc(Cl)ccc3n2)cc1	PfGluPho inh 68 | PfG6PD confirm inactive
CC(C)(C)NC(=S)N1Cc2ccccc2-n2nncc2C1	none (no result: G6PDH CS, Diaph inh CS, HKDC1 inhibitor, Diaphorase act)
CC1CN1P(=S)(c1ccccc1)N1CC1C (stereo unspecified)	none (no result: G6PDH CS, Diaph inh CS, Diaphorase act)
O=C1NC(=O)C(=Cc2ccc(SC3CCCCC3)o2)C(=O)N1	none
